Source: ChEMBL document CHEMBL4219033, “Anticancer activity profiling of parthenolide analogs generated via P450-mediated chemoenzymatic synthesis” (2018)

Key:
Format in all cases: functional
JeKo-1 [1] = assay: Cytotoxicity against human JeKo1 cells assessed as cell viability at 2 uM after 24 hrs by MTT assay relative to control; conditions: JeKo-1, 24 h, read-out: Activity
Summary of the method: (§1)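 Suspension lines grown in α-MEM plus 10% FBS and penicillin-streptomycin, 37 °C, 5% CO2. Seeded at 30,000 cells/well in phenol-red-free α-MEM and rested 15 h. Exposed to 10 µM, or 2 µM in the lower-dose repeat, at 1% DMSO final for 24 h. 5 mg/ml MTT added directly for 3 h at 37 °C. Plates spun, formazan dissolved in DMSO, OD read at 550 nm. Viability relative to vehicle.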

PC-3 = assay: Cytotoxicity against human PC3 cells assessed as cell viability at 10 uM after 24 hrs by MTT assay relative to control; conditions: PC-3, 24 h, read-out: Activity
Summary of the method: (§2)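 Adherent lines in DMEM plus 10% FBS and penicillin-streptomycin, 37 °C, 5% CO2, lifted with Accutase. Seeded at 500–10,000 cells/well and rested 15 h. Compounds from 10 mM DMSO stocks dosed at 10 µM final, 1% DMSO final, n = 5, for 24 h. Medium then swapped for 1 mg/ml MTT in phenol-red-free medium for 3 h at 37 °C. Formazan dissolved in DMSO, OD read at 550 nm. Viability normalised to 1% DMSO vehicle control.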

HeLa = assay: Cytotoxicity against human HeLa cells assessed as cell viability at 10 uM after 24 hrs by MTT assay relative to control; conditions: read-out: Activity; summary of the method: as §2
HCT-116 = assay: Cytotoxicity against human HCT116 cells assessed as cell viability at 10 uM after 24 hrs by MTT assay relative to control; conditions: HCT-116, 24 h, read-out: Activity; summary of the method: as §2
A549 = assay: Cytotoxicity against human A549 cells assessed as cell viability at 10 uM after 24 hrs by MTT assay relative to control; conditions: A549, 24 h, read-out: Activity; summary of the method: as §2
SK-N-MC = assay: Cytotoxicity against human SK-N-MC cells assessed as cell viability at 10 uM after 24 hrs by MTT assay relative to control; conditions: read-out: Activity; summary of the method: as §2
SJSA-1 = assay: Cytotoxicity against human SJSA1 cells assessed as cell viability at 10 uM after 24 hrs by MTT assay relative to control; conditions: SJSA-1, 24 h, read-out: Activity; summary of the method: as §2
SK-MEL-2 = assay: Cytotoxicity against human SK-MEL-2 cells assessed as cell viability at 10 uM after 24 hrs by MTT assay relative to control; conditions: SK-MEL-2, 24 h, read-out: Activity; summary of the method: as §2
MDA-MB-231 = assay: Cytotoxicity against human MDA-MB-231 cells assessed as cell viability at 10 uM after 24 hrs by MTT assay relative to control; conditions: MDA-MB-231, 24 h, read-out: Activity; summary of the method: as §2
Jurkat [2] = assay: Cytotoxicity against human Jurkat cells assessed as cell viability at 10 uM after 24 hrs by MTT assay relative to control; conditions: read-out: Activity; summary of the method: as §1
Jurkat [3] = assay: Cytotoxicity against human Jurkat cells assessed as cell viability at 2 uM after 24 hrs by MTT assay relative to control; conditions: read-out: Activity; summary of the method: as §1
JeKo-1 [4] = assay: Cytotoxicity against human JeKo1 cells assessed as cell viability at 10 uM after 24 hrs by MTT assay relative to control; conditions: JeKo-1, 24 h, read-out: Activity; summary of the method: as §1

Row | SMILES | viability at 2 µM (JeKo-1 [1]) [%] | viability at 10 µM (PC-3) [%] | viability at 10 µM (HeLa) [%] | viability at 10 µM (HCT-116) [%] | viability at 10 µM (A549) [%] | viability at 10 µM (SK-N-MC) [%] | viability at 10 µM (SJSA-1) [%] | viability at 10 µM (SK-MEL-2) [%] | viability at 10 µM (MDA-MB-231) [%] | viability at 10 µM (Jurkat [2]) [%] | viability at 2 µM (Jurkat [3]) [%] | viability at 10 µM (JeKo-1 [4]) [%]
1 | C=C1C(=O)O[C@@H]2[C@H]3O[C@]3(C)CC/C=C(/COC(=O)c3cc(-c4ccc(Cl)cc4)on3)CC[C@@H]12 | 90.6 | 95.2 | 88.4 | 103 | 102 | 64.5 | 100 | 98.6 | 100 | 47.1 | 94 | 39.4
2 | C=C1C(=O)O[C@@H]2[C@H]3O[C@]3(C)CC/C=C(/COC(C(=O)OCc3ccccc3)c3ccccc3)CC[C@@H]12 (stereo not given in full) | 98.7 | 85.2 | 79.2 | 45.8 | 81.5 | 97.8 | 101 | 80.7 | 88.1 | 1 | 87.8 | 0.8
3 | C=C1C(=O)O[C@@H]2[C@H]3O[C@]3(C)CC/C=C(/COCc3ccccc3)CC[C@@H]12 | 100 | 94.7 | 74.8 | 96.3 | 99.3 | 75.3 | 99.4 | 84.2 | 100 | 6 | 91 | 5
4 | C=C1C(=O)O[C@@H]2[C@H]3O[C@]3(C)CC/C=C(/C)[C@@H](OC(=O)c3ccc4ccccc4c3)C[C@@H]12 | 97 | 83.4 | 88.8 | 100 | 95.8 | 96.8 | 100 | 98.7 | 100 | 86.1 | 83.4 | 71.9
5 | C=C1C(=O)O[C@@H]2[C@H]3O[C@]3(C)CC/C=C(/COC(C(=O)OCC)c3ccc(C(F)(F)F)cc3)CC[C@@H]12 (stereo not given in full) | 89.3 | 87.2 | 89.6 | 77.5 | 74.8 | 96.9 | 100 | 89.8 | 96.3 | 29.3 | 90.2 | 26.4
6 | C=C1C(=O)O[C@@H]2[C@H]3O[C@]3(C)CC/C=C(/C)[C@@H](OC(C(=O)OCC)c3ccccc3)C[C@@H]12 (stereo not given in full) | 76.6 | 78.9 | 77.5 | 46.2 | 60.7 | 100 | 100 | 72.5 | 90 | 0 | 85.9 | -2.9
7 | C=C1C(=O)O[C@@H]2[C@H]3O[C@]3(C)CC/C=C(/COC(=O)c3ccc4ccccc4c3)CC[C@@H]12 | 89.2 | 81.9 | 75 | 100 | 84.5 | 104 | 98.3 | 73.6 | 100 | 75.7 | 97.9 | 63.2
8 | C=C1C(=O)O[C@@H]2[C@H]3O[C@]3(C)CC/C=C(/COc3coc(-c4ccc(Br)cc4)c3)CC[C@@H]12 | 98.8 | 97.1 | 59.2 | 26.4 | 95.2 | 90.9 | 93.7 | 103 | 87.1 | 0 | 87.6 | -2
9 | C=C1C(=O)O[C@@H]2[C@H]3O[C@]3(C)CC/C=C(/C)[C@@H](OC(C(=O)OCC)c3ccc(C(F)(F)F)cc3)C[C@@H]12 (stereo not given in full) | 76.3 | 60.4 | 67.1 | 20 | 70.4 | 69.8 | 100 | 71.2 | 77.6 | 0 | 80.6 | -1.4
10 | C=C1C(=O)O[C@@H]2[C@H]3O[C@]3(C)CC/C=C(\C)[C@@H](OC(=O)c3ccc(C(F)(F)F)cc3)C[C@@H]12 | 93.6 | 47.6 | 68 | 40 | 90.4 | 67.4 | 58.2 | 88.1 | 69 | 93.2 | 78.9 | 23.3
11 | C=C1C(=O)O[C@@H]2[C@H]3O[C@]3(C)CC/C=C(/C)[C@@H](OC(=O)c3cccs3)C[C@@H]12 | 98.1 | 93 | 87.5 | 29.4 | 102 | 98.2 | 98.3 | 94.7 | 97.6 | 15.4 | 94 | 12.9
12 | C=C1C(=O)O[C@@H]2[C@H]3O[C@]3(C)CC/C=C(/COC(C(=O)OCC)c3ccccc3)CC[C@@H]12 (stereo not given in full) | 88.6 | 85.8 | 85.1 | 76.7 | 59.1 | 98 | 100 | 81.2 | 98.8 | 18.3 | 87.8 | 16.5
13 | C=C1C(=O)O[C@@H]2[C@H]3O[C@]3(C)CC/C=C(/COCc3ccc(C(F)(F)F)cc3)CC[C@@H]12 | 97.3 | 89.3 | 72.5 | 82.9 | 87.7 | 93.6 | 100 | 79.6 | 100 | 21.8 | 100 | 18.2
14 | C=C1C(=O)O[C@@H]2[C@H]3O[C@]3(C)CC/C=C(/C)[C@@H](OC(C(=O)OCc3ccccc3)c3ccccc3)C[C@@H]12 (stereo not given in full) | 89.4 | 91.9 | 79 | 63.7 | 69.8 | 84.1 | 103 | 66.3 | 101 | 0.6 | 82 | -1.3
15 | C=C1C(=O)O[C@@H]2[C@H]3O[C@]3(C)CC/C=C(/COC(=O)c3ccc(C(F)(F)F)cc3)CC[C@@H]12 | 95.9 | 69.3 | 63.9 | 27.3 | 94.1 | 67.8 | 73.6 | 85.4 | 75.5 | 0 | 92.4 | -1.6
